What was measured:
Conditions in all cases: in vivo
Rattus norvegicus [1] = assay: Biodistribution in kidney of immature female rat after 1 hr administration of 3 micro Ci (111 kBq) in the presence of (+E2); assay type: ADME, organism-based
Summary of the method: (§1)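 Immature female Long Evans rats (21–24 days, 45–70 g), unanesthetized in retention cages, given 3 µCi (111 kBq) 125I-labeled steroid i.v. via lateral tail vein. Vehicle was ethanol diluted in saline containing 1% Tween-80, giving 9% ethanol final. The blocking group received 60 µg unlabeled estradiol co-injected. Rats were killed under ether by axillary bleeding, and tissues were KCl-washed and gamma-counted. Data are %ID/g, mean ± SE, n=3–5.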

Rattus norvegicus [2] = assay: Biodistribution in lungs of immature female rat after 1 hr administration of 3 micro Ci (111 kBq) in the absence of 60 microg estradiol; assay type: ADME, organism-based, Lung; summary of the method: as §1
Rattus norvegicus [3] = assay: Biodistribution in lungs of immature female rat after 3 hour administration of 3 micro Ci (111 kBq) in the absence of 60 microg estradiol; assay type: ADME, organism-based, Lung
Summary of the method: (§2)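 Immature female Long Evans rats (21–24 days, 45–70 g), three to five per group, given 125I-labeled steroid (3 μCi, 111 kBq) by lateral tail vein without anesthesia. Vehicle: ethanol diluted in saline with 1% Tween-80, final ethanol 9%, 0.22 μm filtered. +E2 groups received 60 μg unlabeled estradiol co-injected. Killed under ether at set times; tissues KCl-washed, blotted, weighed, gamma counted; %ID/g, mean with SE.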

Rattus norvegicus [4] = assay: Biodistribution in muscle of immature female rat after 1 hr administration of 3 micro Ci (111 kBq) in the absence of 60 microg estradiol; assay type: ADME, organism-based, Muscle tissue; summary of the method: as §2
Rattus norvegicus [5] = assay: Biodistribution in muscle of immature female rat after 1 hr administration of 3 micro Ci (111 kBq) in the presence of (+E2); assay type: ADME, organism-based, Muscle tissue; summary of the method: as §2
Rattus norvegicus [6] = assay: Biodistribution in muscle of immature female rat after 3 hour administration of 3 micro Ci (111 kBq) in the absence of 60 microg estradiol; assay type: ADME, organism-based, Muscle tissue; summary of the method: as §2
Rattus norvegicus [7] = assay: Biodistribution in spleen of immature female rat after 1 hr administration of 3 micro Ci (111 kBq) in the absence of 60 microg estradiol; assay type: ADME, organism-based; summary of the method: as §2
Rattus norvegicus [8] = assay: Biodistribution in spleen of immature female rat after 5 hour administration of 3 micro Ci (111 kBq) in the absence of 60 microg estradiol; assay type: ADME, organism-based; summary of the method: as §2
Rattus norvegicus [9] = assay: Biodistribution in blood of immature female rat after 12 hour administration of 3 micro Ci (111 kBq) in the absence of 60 microg estradiol; assay type: ADME, organism-based; summary of the method: as §1
Rattus norvegicus [10] = assay: Biodistribution in blood of immature female rat after 1 hr administration of 3 micro Ci (111 kBq) in the absence of 60 microg estradiol; assay type: ADME, organism-based; summary of the method: as §1
Rattus norvegicus [11] = assay: Biodistribution in blood of immature female rat after 1 hr administration of 3 micro Ci (111 kBq) in the presence of (+E2); assay type: ADME, organism-based; summary of the method: as §1
Rattus norvegicus [12] = assay: Biodistribution in blood of immature female rat after 3 hour administration of 3 micro Ci (111 kBq) in the absence of 60 microg estradiol; assay type: ADME, organism-based; summary of the method: as §1
Rattus norvegicus [13] = assay: Biodistribution in kidney of immature female rat after 3 hour administration of 3 micro Ci (111 kBq) in the absence of 60 microg estradiol; assay type: ADME, organism-based; summary of the method: as §1
Rattus norvegicus [14] = assay: Biodistribution in liver of immature female rat after 12 hour administration of 3 micro Ci (111 kBq) in the absence of 60 microg estradiol; assay type: ADME, organism-based; summary of the method: as §1
Rattus norvegicus [15] = assay: Biodistribution in liver of immature female rat after 1 hr administration of 3 micro Ci (111 kBq) in the absence of 60 microg estradiol; assay type: ADME, organism-based; summary of the method: as §1
Rattus norvegicus [16] = assay: Biodistribution in thyroid of immature female rat after 12 hour administration of 3 micro Ci (111 kBq) in the absence of 60 microg estradiol; assay type: ADME, organism-based, Thyroid gland; summary of the method: as §2
Rattus norvegicus [17] = assay: Biodistribution in thyroid of immature female rat after 1 hr administration of 3 micro Ci (111 kBq) in the absence of 60 microg estradiol; assay type: ADME, organism-based, Thyroid gland; summary of the method: as §2
Rattus norvegicus [18] = assay: Biodistribution in thyroid of immature female rat after 1 hr administration of 3 micro Ci (111 kBq) in the presence of (+E2); assay type: ADME, organism-based, Thyroid gland; summary of the method: as §2
Rattus norvegicus [19] = assay: Biodistribution in uterus / spleen, muscle, lungs of immature female rat after 1 hr administration of 3 micro Ci (111 kBq) in the presence of (+E2); assay type: ADME, organism-based
Summary of the method: (§3)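 Same in vivo procedure: immature female Long Evans rats (21–24 days), three to five per group, 3 μCi (111 kBq) tracer i.v. via tail vein in 9% ethanol/saline/1% Tween-80, ± 60 μg estradiol co-injected at 1 h. Uterus %ID/g (gamma counting) divided by blood, or by nontarget organ (muscle, spleen, lungs), %ID/g to give ratios.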

Rattus norvegicus [20] = assay: Biodistribution in uterus / spleen, muscle, lungs of immature female rat after 3 hour administration of 3 micro Ci (111 kBq) in the absence of 60 microg estradiol; assay type: ADME, organism-based
Summary of the method: (§4)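 Immature female Long Evans rats (21–24 days, 45–70 g), 3–5 per group, unanesthetized in retention cages, given 3 μCi (111 kBq) 125I-labeled steroid by lateral tail vein. Vehicle: ethanol diluted with saline containing 1% Tween-80, final ethanol 9%. +E2 group co-injected 60 μg unlabeled estradiol (1 h only). Killed under ether; tissues KCl-washed, weighed, gamma-counted. Output: %ID/g (mean, SE) and uterus to blood or nontarget (muscle, spleen, lungs) ratios.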

Rattus norvegicus [21] = assay: Biodistribution in uterus / spleen, muscle, lungs of immature female rat after 5 hour administration of 3 micro Ci (111 kBq) in the absence of 60 microg estradiol; assay type: ADME, organism-based; summary of the method: as §4
Rattus norvegicus [22] = assay: Biodistribution in uterus of immature female rat after 12 hour administration of 3 micro Ci (111 kBq) in the absence of 60 microg estradiol; assay type: ADME, organism-based; summary of the method: as §4
Rattus norvegicus [23] = assay: Biodistribution in uterus of immature female rat after 1 hr administration of 3 micro Ci (111 kBq) in the presence of (+E2); assay type: ADME, organism-based; summary of the method: as §4
Rattus norvegicus [24] = assay: Biodistribution in uterus of immature female rat after 5 hour administration of 3 micro Ci (111 kBq) in the absence of 60 microg estradiol; assay type: ADME, organism-based; summary of the method: as §4
Rattus norvegicus [25] = assay: Biodistribution in thyroid of immature female rat after 3 hour administration of 3 micro Ci (111 kBq) in the absence of 60 microg estradiol; assay type: ADME, organism-based, Thyroid gland; summary of the method: as §2
Rattus norvegicus [26] = assay: Biodistribution in uterus / blood of immature female rat after 12 hour administration of 3 micro Ci (111 kBq) in the absence of 60 microg estradiol; assay type: ADME, organism-based; summary of the method: as §3

| Structure (SMILES) | ID/g (Rattus norvegicus [1]) [%] | ID/g (Rattus norvegicus [2]) [%] | ID/g (Rattus norvegicus [3]) [%] | ID/g (Rattus norvegicus [4]) [%] | ID/g (Rattus norvegicus [5]) [%] | ID/g (Rattus norvegicus [6]) [%] | ID/g (Rattus norvegicus [7]) [%] | ID/g (Rattus norvegicus [8]) [%] | ID/g (Rattus norvegicus [9]) [%] | ID/g (Rattus norvegicus [10]) [%] | ID/g (Rattus norvegicus [12]) [%] | ID/g (Rattus norvegicus [13]) [%] | ID/g (Rattus norvegicus [14]) [%] | ID/g (Rattus norvegicus [15]) [%] | ID/g (Rattus norvegicus [16]) [%] | ID/g (Rattus norvegicus [17]) [%] | ID/g (Rattus norvegicus [18]) [%] | uterus-to-nontarget tissue uptake ratio (Rattus norvegicus [19]) [%] | Uterus to nontarget tissue (spleen, muscle, lungs) uptake ratio (Rattus norvegicus [20]) [%] | uterus to nontarget tissue ratio (Rattus norvegicus [21]) [%] | also measured |
| --- | --- | --- | --- | --- | --- | --- | --- | --- | --- | --- | --- | --- | --- | --- | --- | --- | --- | --- | --- | --- | --- |
| C[C@@H]1Cc2cc(O)c(F)cc2[C@H]2CC[C@@]3(C)[C@@H](CC[C@@]3(O)/C=C\I)[C@H]12 | 0.62 | 0.56 | 0.36 | 0.53 | 0.29 | 0.32 | 1.12 | 0.51 | 0.32 | 0.45 | 0.32 | 0.69 | 1.69 | 2.19 | 745 | 205 | 204 | 0.76 | 7.35 | 8.94 | ID/g (Rattus norvegicus [11]): 0.32%; ID/g (Rattus norvegicus [22]): 3.84%; ID/g (Rattus norvegicus [23]): 0.39%; ID/g (Rattus norvegicus [24]): 3.4%; ID/g (Rattus norvegicus [25]): 202%; Uterus-to-blood radioactivity ratio (dimensionless) (Rattus norvegicus [26]): 18.13% |
| CO[C@H]1C[C@@]2(C)[C@@H](CC[C@@]2(O)/C=C\I)[C@@H]2CCc3c(ccc(O)c3F)[C@H]21 | 1.36 | 0.84 | 0.66 | 0.66 | 0.77 | 0.48 | 2.04 | 0.66 | 0.25 | 0.66 | 0.56 | 1.08 | 0.83 | 2 | 4651 | 551 | 441 | 1.11 | 11.77 | 21.03 | ID/g (Rattus norvegicus [22]): 8.31%; ID/g (Rattus norvegicus [23]): 1.06%; ID/g (Rattus norvegicus [24]): 10.96%; ID/g (Rattus norvegicus [25]): 1446%; Uterus-to-blood radioactivity ratio (dimensionless) (Rattus norvegicus [26]): 34.58% |
| CO[C@H]1C[C@@]2(C)[C@@H](CC[C@@]2(O)/C=C/I)[C@@H]2CCc3cc(O)c(F)cc3[C@H]21 | 1.58 | 0.95 | 0.62 | 0.87 | 1.02 | 0.56 | 0.83 | 0.82 | 0.11 | 0.45 | 0.38 | 0.96 | 1.48 | 3.5 | 571 | 224 | 243 | 0.86 | 8.2 | 8.56 | ID/g (Rattus norvegicus [11]): 0.51%; ID/g (Rattus norvegicus [22]): 1.2%; ID/g (Rattus norvegicus [23]): 0.81%; ID/g (Rattus norvegicus [24]): 3.9%; ID/g (Rattus norvegicus [25]): 355%; Uterus-to-blood radioactivity ratio (dimensionless) (Rattus norvegicus [26]): 10.45% |
| C[C@@H]1Cc2cc(O)c(F)cc2[C@H]2CC[C@@]3(C)[C@@H](CC[C@@]3(O)/C=C/I)[C@H]12 | 0.49 | 0.54 | 0.28 | 0.61 | 0.31 | 0.15 | 0.31 | 0.18 | 0.12 | 0.29 | 0.2 | 0.29 | 1 | 2.29 | 446 | 78 | 114 | 1.09 | 3 | 3.61 | ID/g (Rattus norvegicus [11]): 0.29%; ID/g (Rattus norvegicus [22]): 0.35%; ID/g (Rattus norvegicus [23]): 0.39%; ID/g (Rattus norvegicus [24]): 0.63%; ID/g (Rattus norvegicus [25]): 197%; Uterus-to-blood radioactivity ratio (dimensionless) (Rattus norvegicus [26]): 2.99% |
